What is called IC50 is the midpoint of a concentration-inhibition curve. A higher IC50 goes with weaker potency. Usually inhibition stands for the relative decrease from the control value, in per cent. A low value points to a response near the control.

Consider 12 compounds from ChEMBL document CHEMBL1158827, “Free-radical-scavenging and xanthine oxidase inhibitory constituents from Stereospermum personatum” (J Nat Prod, 2005).

The target of data set [1] is T1, Xanthine dehydrogenase/oxidase (Homo sapiens, UniProt P47989). In words: Inhibition of xanthine oxidase at 50 ug/ml. In a few lines:
(§1)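 Single-concentration screen at 50 µg/mL. Samples showing less than 10% activity at this level were not carried forward to IC50 or SC50 determination.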

The nature of data set [2]: Antioxidant activity assessed as DPPH scavenging activity at 50 ug/ml. Format: functional. In a few lines: as §1
For orientation: Loss of DPPH colour is used to gauge radical scavenging.

Data set [3] is described as follows: Antioxidant activity assessed as DPPH scavenging activity. The class given is functional. In a few lines:
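SC50 is the concentration scavenging 50% of the DPPH free radical under the assay conditions. It was obtained by linear regression over at least five concentrations, each in triplicate, and reported as the mean.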

In data set [4] the target is T1, Xanthine dehydrogenase/oxidase. In words: Inhibition of xanthine oxidase.
The target is the same in data set [5]. In words: Inhibition of xanthine oxidase at 132 uM.

Active and inactive are the calls of the source. The calls are words filed in the database; no cut-off is given here.

T1 sequence (P47989 whole entry): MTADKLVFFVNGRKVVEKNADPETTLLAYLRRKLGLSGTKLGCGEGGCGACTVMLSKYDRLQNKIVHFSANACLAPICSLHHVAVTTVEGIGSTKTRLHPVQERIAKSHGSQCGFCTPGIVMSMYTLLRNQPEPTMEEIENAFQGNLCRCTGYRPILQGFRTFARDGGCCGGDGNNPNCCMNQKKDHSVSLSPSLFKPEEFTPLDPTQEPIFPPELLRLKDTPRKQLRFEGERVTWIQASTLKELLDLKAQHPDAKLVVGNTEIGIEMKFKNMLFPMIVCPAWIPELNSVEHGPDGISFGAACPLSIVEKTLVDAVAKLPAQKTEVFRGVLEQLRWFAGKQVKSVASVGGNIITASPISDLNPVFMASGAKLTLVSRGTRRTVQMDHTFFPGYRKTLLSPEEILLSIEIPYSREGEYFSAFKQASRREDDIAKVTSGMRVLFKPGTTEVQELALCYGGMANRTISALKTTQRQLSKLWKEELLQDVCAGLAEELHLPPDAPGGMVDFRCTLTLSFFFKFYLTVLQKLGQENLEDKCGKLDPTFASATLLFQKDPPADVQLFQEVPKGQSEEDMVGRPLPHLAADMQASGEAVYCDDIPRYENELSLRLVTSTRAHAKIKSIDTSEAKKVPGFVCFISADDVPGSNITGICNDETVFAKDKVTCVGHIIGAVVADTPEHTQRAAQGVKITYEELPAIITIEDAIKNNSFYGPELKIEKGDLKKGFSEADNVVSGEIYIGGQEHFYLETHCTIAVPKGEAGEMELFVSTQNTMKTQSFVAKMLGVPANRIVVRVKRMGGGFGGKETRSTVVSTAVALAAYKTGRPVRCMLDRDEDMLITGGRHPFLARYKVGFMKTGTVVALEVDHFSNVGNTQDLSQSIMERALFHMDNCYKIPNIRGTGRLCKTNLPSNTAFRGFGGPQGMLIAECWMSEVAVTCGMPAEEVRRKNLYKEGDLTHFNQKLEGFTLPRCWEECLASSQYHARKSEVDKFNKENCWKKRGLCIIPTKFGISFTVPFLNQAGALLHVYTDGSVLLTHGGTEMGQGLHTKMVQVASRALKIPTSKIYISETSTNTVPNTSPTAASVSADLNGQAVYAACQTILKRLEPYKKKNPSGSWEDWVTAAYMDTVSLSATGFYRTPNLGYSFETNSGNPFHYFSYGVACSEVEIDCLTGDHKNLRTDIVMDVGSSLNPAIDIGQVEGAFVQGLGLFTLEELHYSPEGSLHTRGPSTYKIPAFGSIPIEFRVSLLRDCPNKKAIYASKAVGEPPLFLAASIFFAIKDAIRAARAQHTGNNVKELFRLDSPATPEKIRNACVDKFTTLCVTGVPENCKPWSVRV

In the case of `Cc1c(CCC(C)O)ccc2c1C(=O)c1ccccc1C2=O` (stereo not drawn) [STEREQUINONE H], in data set [1], the Activity result is listed as “Not Active”. Also, the result in data set [2] was inactive.
On the same counts, the results for `CC1=CCc2c1cc1c(c2C)C(=O)c2ccccc2C1=O` [STEREQUINONE A] are “Not Active” and “inactive”.
With `COc1ccc2c(c1)C(=O)C1(O)C(=CC3=C(C)CCC3=C1C)C2=O` (stereo not drawn) [STEREQUINONE I], the Activity result in data set [1] is “Not Active”. The result in data set [2] was inactive.
On to `COc1ccc2c(c1)C(=O)c1c(ccc(CCC(C)=O)c1C)C2=O` [STEREQUINONE G], for which, in data set [1], the Activity result is “Not Active”. The outcome in data set [2] was inactive.
Consider `COc1cc(COC/C=C/c2cc(OC)c(OC)c(OC)c2)ccc1O`, for which the SC50 in data set [3] worked out at 7.58 µM. The Activity entry in data set [1] was “Not Active”.
In the case of `COc1cc(C[C@@H](CO)[C@H](CO)Cc2ccc(O)c(OC)c2)ccc1O` [(+)-SECOISOLARICIRESINOL], the SC50 in data set [3] stood at 12.5 µM. This compound also returned a half-inhibitory concentration (IC50) in data set [4] of 213 µM.
In the case of `COc1cc([C@H]2c3cc(O)c(OC)cc3C[C@@](O)(CO)[C@@H]2CO)ccc1O`, in data set [3], the SC50 worked out at 17.4 µM. For the same compound, the IC50 in data set [4] was 101 µM.
Consider `COc1cc(C[C@]2(O)CO[C@@H](c3ccc(O)c(OC)c3)[C@@H]2CO)ccc1O` [OLIVIL], for which, in data set [3], the SC50 was determined as 15.1 µM. The compound further displayed an inhibition at 132 µM in data set [5] of 23.6%.
For the compound `COc1cc(/C=C/C(=O)O)ccc1O` [FERULATE], the SC50 in data set [3] worked out at 32.5 µM. Besides, the Activity result in data set [1] is recorded as “Not Active”.
Consider `CC(=O)CCc1ccc2c(c1C)C(=O)c1ccccc1C2=O` [STEREQUINONE F], for which the Activity entry in data set [1] was “Not Active”. Besides, the result in data set [2] was inactive.
For the compound `COc1cc(C[C@@H]2COC[C@@H]2C(O)c2ccc(O)c(OC)c2)ccc1O` (stereo partly drawn), the SC50 in data set [3] turned out to be 15.2 µM. Further, half-maximal inhibition in data set [4] (IC50) was put at 111 µM.
On to `Cc1c(C)c2c(c(C)c1O)CCC(C)(C(=O)O)O2` (stereo not drawn), for which the SC50 in data set [3] is 15.9 µM.
